Yeast superoxide: reduction of superoxide in aged yeast, primary screen, HTS; S. cerevisiae aged cells, superoxide DHE fluorescence; active compounds read low; hit rate 0.18% among 330,000; superoxide response (% of plate mean), % at 10 µM; AID 2690, 2010;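 active = superoxide response under a set limit, about three screen SD below normal, cut at about 65% in these data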;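 note: yeast aged for seven days with compound at 30 °C before DHE staining; 100% = average MFI of all compound-treated wells on the plate with controls excluded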
S1P3 antag: S1P3 receptor antagonists, primary screen, cell-based. CHO S1P3 NFAT-BLA reporter, FRET fluorescence, antagonist mode. inhibition, % at 4.98 µM. hit rate 0.27% among 170,000. AID 485, 2006;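 active = inhibition above the plate cutoff, the mean inhibition of test wells on that plate plus 3 SD, cut at about 28% in these data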;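 note: cells challenged with S1P at its EC80 of 0.8 µM; blue over green emission ratio from cleaved BLA substrate after 4 h stimulation; 0% = S1P-stimulated wells and 100% = unstimulated DMSO-only wells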
Target sequence (Q99500 whole entry, looked up): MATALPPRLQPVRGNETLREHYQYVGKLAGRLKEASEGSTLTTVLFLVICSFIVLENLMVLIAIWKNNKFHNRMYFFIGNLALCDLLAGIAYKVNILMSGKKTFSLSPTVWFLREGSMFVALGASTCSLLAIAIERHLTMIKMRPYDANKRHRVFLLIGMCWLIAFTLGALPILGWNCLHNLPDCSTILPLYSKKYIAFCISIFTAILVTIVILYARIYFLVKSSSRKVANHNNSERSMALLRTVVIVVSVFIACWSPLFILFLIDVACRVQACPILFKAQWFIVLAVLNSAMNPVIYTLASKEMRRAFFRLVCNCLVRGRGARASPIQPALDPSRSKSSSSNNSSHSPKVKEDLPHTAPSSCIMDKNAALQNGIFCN
T cell HTS: modulators of CD8 T cell-vesicle binding, primary screen, mouse 2C CD8+ T cells, flow cytometry | 2C CD8+ T cell-vesicle binding; active compounds read low | response (vesicle binding), % at 7 µM | hit rate 0.068% among 330,000 | AID 2052, 2009;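 active = response, share of CD8 T cells binding vesicles, and their 90th percentile fluorescence all below set limits, cut at about 80% in these data, passing the limit was not always enough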;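 note: values below 100% mean blocked vesicle binding to the CD8+ T cells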
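Assay system – 2C mouse CD8+ T cells · Also added – QL9-loaded Drosophila micro-vesicles · Timing – Cell–vesicle co-incubation 1.5 h at 37 °C, staining 20 min on ice · Signal – flow cytometry of vesicle-bound cells · Measure – percent CD8+ FL2 mean versus row control · Controls – Peptide-free naked vesicles (low) and QL9 vesicles with 0.7% DMSO vehicle (high)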
* hit, by the source's call; i = inactive; . = no result given. Compounds with a hit are over-represented: about 0.41% of the library has one in this group of screens.

SMILES	Yeast superoxide	S1P3 antag	T cell HTS
CCc1c(C)nc(SCC(=O)NNC(=O)c2ccco2)[nH]c1=O	136	.	336
O=C(O)c1ccc(S(=O)(=O)c2ccc3c(c2)C(=O)N(CC2CCCO2)C3=O)cc1 (stereo not given)	108	-15	189
CCCCC1(C)OC(=O)C(=Cc2ccc(-c3ccc(Cl)c(C(=O)O)c3)o2)C(=O)O1 (stereo not given)	63*	8	378
CCCNS(=O)(=O)c1ccc(CCC(=O)NCCc2ccc(OC)c(OC)c2)cc1	97	-5	285
O=C1C(=O)N(CCCn2ccnc2)C(c2ccc(Br)cc2)/C1=C(\O)c1ccc2c(c1)OCCO2 (stereo not given)	100	.	405
C=CCN=C(NC#N)SC	43*	-2	28
CCOC(=O)c1cnc(=O)[nH]c1C	90	-14	0.0*
CCOC(=O)c1c(C)nc2ccccn12	98	70*	436
CCCC(=O)NC(=S)Nc1cccc(C(C)=O)c1	88	.	321
O=C(c1ccc(OC2CCN(Cc3ccccc3OC(F)F)CC2)cc1)N1CCCC1	110	.	216
O=C(c1ccccc1F)N1CCc2ccccc21	100	4	0.0*
CC(=O)N1CCc2cc(S(=O)(=O)CCC(=O)Nc3cc(C)cc(C)c3)ccc21	95	.	272
C/C(=N\Nc1ccc([N+](=O)[O-])cc1)c1ccc(C#N)cc1	93	8	394
COCCOC(=O)c1[nH]c2c(c1C)C(=O)CC(c1cc(OC)c(OC)c(OC)c1)C2 (stereo not given)	101	.	164
Cc1ccc(CNS(=O)(=O)c2ccc(CN3C(=O)c4cccnc4C3=O)cc2)o1	121	.	417
CC(C)=CC1C(C(=O)Nc2ccc(Br)cn2)C1(C)C (stereo not given)	103	71*	149
Cc1ccc(S(=O)(=O)N2CC(=NO)C2)cc1	91	66*	257
CCOC(=O)c1[nH]c2ccc(OC)cc2c1NC(=O)CN1CCN(c2ccccn2)CC1	107	.	206
CC(=O)OC[C@]12CC[C@H]3[C@@](C)(CC[C@H]4C(C)(C)CCC[C@]34C)[C@@H]1C[C@H](C1=CC(=O)O[C@H]1OC(C)=O)O2	110	.	272
CCN1CCN(C(=O)c2ccc(C)c(S(=O)(=O)Nc3cccc(C)c3)c2)CC1	97	.	183
COc1nc(Nc2ccc(O)cc2)nc(OC(C(F)(F)F)C(F)(F)F)n1	99	21	938
CC(=O)Nc1ccc(/C=C(\C#N)C(=O)NC2CCCCC2)cc1	101	-7	190
O=C(CN1C(=O)C2C3CC(C(Br)C3Br)C2C1=O)Nc1ccc(C(=O)O)cc1 (stereo not given)	54*	-5	172
Cc1onc(-c2ccccc2Cl)c1C(=O)N1CCN(S(=O)(=O)c2ccc(F)c(F)c2)CC1	122	.	915
OCCN(CC#CC(O)(c1ccccc1)C1CCCCC1)CCO (stereo not given)	94	.	435
SMILES	Yeast superoxide	S1P3 antag	T cell HTS
CCOC(=O)C1(CC2CCCCO2)CCN(S(=O)(=O)c2ccc(C)s2)CC1 (stereo not given)	100	7	13*
O=C(COC(=O)c1cnccn1)N=c1sccn1Cc1ccccc1Cl	97	.	272
c1ccc(CSC2=NNC(c3ccccn3)S2)cc1 (stereo not given)	125	9	68*
O=C(Cc1n[nH]c(=O)c2ccccc12)OCC(=O)c1ccccc1	70	.	218
COC(=O)c1ccccc1NC(=O)CN1CCCCCC1	98	.	549
CCOC(=O)Cn1c(C)[n+](CC(=O)c2ccccc2)c2ccccc21	65*	2	458
CC(C)(C)c1cc(O)c(C(C)(C)C)cc1O	52*	.	199
CCOc1ccc(C2CC(c3ccccc3C)n3nc(N)nc3N2)cc1 (stereo not given)	75	-5	53*
Cc1cc(C)cc(NC(=O)CN2CCN(c3ccccn3)CC2)c1	89	.	170
Cc1cccc([C@@H]2[C@@H]3C(=O)N(Cc4ccccc4)C(=O)[C@@H]3[C@]3(Cc4ccccc4)C(=O)N(c4ccc(C(F)(F)F)cc4)C(=O)N23)c1	106	.	429
CN(CC(=O)Oc1ccc(-c2nnco2)cc1)S(=O)(=O)c1ccc(F)cc1	105	.	302
NC(=O)c1nsc(C(=O)N(c2cccc(F)c2)C(C(=O)NCC2CCCO2)c2ccc3ncccc3c2)c1N (stereo not given)	97	.	566
CCN(CC(=O)Nc1ccccc1SC)Cc1nc2ccccc2c(=O)[nH]1	62*	-8	184
CCOc1ccc(C2C(C(=O)OC)=CN(C(C)c3ccccc3)C=C2C(=O)OC)cc1 (stereo not given)	103	.	236
CN1CC(=O)N(CC(=O)Nc2ccc(N3CCOCC3)cc2)C1=O	86	.	286
COc1cccc(-c2nnc(SCC(=O)N(C(C)C)C(C)C)o2)c1	110	2	396
CC(CNC(=O)CCc1ccccc1)NC(=O)CCc1ccccc1 (stereo not given)	87	.	616
COc1ccc(C(O)c2coc3ccc(O)c(CN(C)C)c23)cc1 (stereo not given)	104	-10	6.9*
COc1ccc(C2CC(c3ccccc3C)n3nc(N)nc3N2)cc1 (stereo not given)	101	-11	81
CN(CC(=O)Nc1ccc(F)cc1)C(=O)COc1ccccc1Cc1ccccc1	104	.	569
COc1ccc(S(=O)(=O)N2CCN(c3ccc(C)cc3C)CC2)cc1OC	96	103*	225
CCCNC(=O)C(Cc1cccc(OC)c1)NC(=O)c1ccc(C(C)(C)C)cc1 (stereo not given)	92	.	439
Cc1ccc(C(=O)NCC(=O)Nc2ncccc2C)s1	80	.	360
Cn1ccnc1SCC(=O)NC1(C#N)CCCCC1	92	.	566
CCOC(=O)c1nnn(-c2nonc2N)c1COc1cc(C)c(Cl)c(C)c1	110	58*	289
SMILES	Yeast superoxide	S1P3 antag	T cell HTS
CC1CCCN(C(=O)COC(=O)c2ccc(=O)n(Cc3ccccc3)n2)C1 (stereo not given)	94	.	516
COc1nc(Nc2nc3ccccc3c(=O)[nH]2)nc2ccc(C)cc12	90	70*	280
COC(CN(C)C(=O)c1ccc2c(c1)NC(=O)c1ccccc1S2)OC	94	.	162
O=Cc1c(NCc2ccccc2Cl)c2ccccc2[nH]c1=O	106	.	507
CN(C)CCN(C(=O)C1CCN(S(=O)(=O)c2cccs2)CC1)c1nc2ccccc2s1	103	.	196
CCOc1ccc2cc(S(=O)(=O)N3CCCCC3)ccc2c1	81	.	608
CC(C)(C)OC(=O)C[C@@H]1C/C=C\C[C@@H](CC(=O)NCCO)C(=O)NC[C@H](c2ccccc2)OC1=O	92	.	116
CC(C)(C)C1CCc2onc(C(=O)NCc3ccc(F)cc3)c2C1 (stereo not given)	76	64*	337
COc1ccc(C(=O)NC(=S)NNC(=O)c2ccc(C)cc2)cc1	193	.	406
O=C(CCl)Nc1cn(-c2ccccc2)nc1-c1ccccc1	105	2	381
CCCC(=O)Nc1nnc(S(=O)(=O)N(C)Cc2ccco2)s1	84	.	599
O=C(NCCS(=O)(=O)N1CCN(Cc2ccccc2)CC1)c1ccccc1	100	.	186
CCCC(c1nnnn1Cc1ccco1)N1CCN(c2cc(Cl)ccc2C)CC1 (stereo not given)	110	60*	349
Cc1cc(C(C)(C)C)c(O)c(C(C)(C)C)c1	99	-18	102
CCCCCC(=O)NCC(C)NC(=O)CCCCC (stereo not given)	89	-15	0.0*

Screening results (PubChem BioAssay)
